Laboratory results reported in ChEMBL document CHEMBL1144993, “Imidazoline binding sites (IBS) profile modulation: key role of the bridge in determining I1-IBS or I2-IBS selectivity within a series of 2-phenoxymethylimidazoline analogues” (J Med Chem, 2003).

Key:
[1] = molecular target: T1, Adrenergic receptor alpha-2 (Rattus norvegicus, UniProt P22086+P19328+P22909); test: Displacement of [3H]clonidine from rat cortex membrane Alpha-2 adrenergic receptors
T1 sequence (P22086 whole entry): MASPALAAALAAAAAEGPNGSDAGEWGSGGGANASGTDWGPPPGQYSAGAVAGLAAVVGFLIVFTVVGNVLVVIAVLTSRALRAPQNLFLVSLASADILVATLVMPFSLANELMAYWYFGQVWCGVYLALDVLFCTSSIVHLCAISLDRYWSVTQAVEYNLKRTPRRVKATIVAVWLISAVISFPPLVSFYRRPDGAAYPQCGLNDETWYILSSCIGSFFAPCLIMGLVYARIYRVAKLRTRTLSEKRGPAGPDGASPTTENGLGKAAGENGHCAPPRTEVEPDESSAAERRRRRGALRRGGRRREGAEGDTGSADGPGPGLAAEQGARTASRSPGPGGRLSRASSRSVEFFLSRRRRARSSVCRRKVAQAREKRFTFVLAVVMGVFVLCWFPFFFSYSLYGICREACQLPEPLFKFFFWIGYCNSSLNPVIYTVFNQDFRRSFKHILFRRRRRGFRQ
T1 sequence (P19328 whole entry): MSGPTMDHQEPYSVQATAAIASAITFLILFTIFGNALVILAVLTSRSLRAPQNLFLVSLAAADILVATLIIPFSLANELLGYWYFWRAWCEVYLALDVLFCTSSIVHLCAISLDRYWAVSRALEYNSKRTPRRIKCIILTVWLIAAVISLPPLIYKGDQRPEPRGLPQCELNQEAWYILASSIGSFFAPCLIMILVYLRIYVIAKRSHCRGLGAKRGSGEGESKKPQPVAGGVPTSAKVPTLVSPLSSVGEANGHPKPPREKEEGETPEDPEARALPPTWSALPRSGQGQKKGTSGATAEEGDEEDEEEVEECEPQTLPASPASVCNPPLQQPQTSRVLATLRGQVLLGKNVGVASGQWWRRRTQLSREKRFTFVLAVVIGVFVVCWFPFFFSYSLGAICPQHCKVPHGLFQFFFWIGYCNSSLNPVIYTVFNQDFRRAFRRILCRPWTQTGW
T1 sequence (P22909 whole entry): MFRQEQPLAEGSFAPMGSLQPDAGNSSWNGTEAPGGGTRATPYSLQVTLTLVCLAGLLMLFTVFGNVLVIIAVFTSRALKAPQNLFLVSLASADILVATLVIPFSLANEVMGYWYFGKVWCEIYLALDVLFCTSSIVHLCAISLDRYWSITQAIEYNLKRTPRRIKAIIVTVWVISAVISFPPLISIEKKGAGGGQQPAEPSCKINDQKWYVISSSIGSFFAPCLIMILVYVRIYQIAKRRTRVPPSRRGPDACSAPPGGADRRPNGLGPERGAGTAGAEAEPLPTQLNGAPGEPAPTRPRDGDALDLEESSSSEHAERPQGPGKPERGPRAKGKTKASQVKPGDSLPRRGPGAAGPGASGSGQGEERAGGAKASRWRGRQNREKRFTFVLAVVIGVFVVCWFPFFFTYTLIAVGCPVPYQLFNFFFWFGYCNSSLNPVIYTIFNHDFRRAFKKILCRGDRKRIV
Outline: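 Rat cerebral cortex membranes (200 μg protein) incubated with 5 nM [3H]-clonidine and 10–12 competitor concentrations in 50 mM Tris-HCl pH 7.4, 45 min at 25 °C. Nonspecific binding with 10 μM phentolamine. GF/B filtration, scintillation counting, triplicate points.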

[2] = molecular target: Imidazoline I2 binding site (Oryctolagus cuniculus); test: Displacement of [3H]idazoxan from imidazoline receptor I-2 of rabbit kidney membranes
[3] = Relative binding to imidazoline I2 and alpha-2 adrenergic receptors ([…])
[4] = Relative binding to imidazoline I2 and imidazoline I1 binding sites ([…])
[5] = Relative binding to imidazoline I1 and alpha-2 adrenergic receptors ([…])
[6] = Relative binding to imidazoline I1 and imidazoline I2 binding sites ([…])
[7] = tested on: Oryctolagus cuniculus; test: Heart rate during 15 minute pretreatment with intracisternal compound administration; assay type: functional
Outline: (§1)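 Male normotensive Zika rabbits (2.5–3.5 kg), pentobarbitone 40 mg/kg iv anesthesia, 38 °C, tracheotomized, pancuronium 1 mg/kg iv, ventilated. Test drug given intracisternally as 0.2 mL after equal CSF removal, total 300 μg/kg; vehicle group 100 μL saline ic. Clonidine 10 μg/kg iv 15 min later. MAP = diastolic + 1/3 pulse pressure; HR from pressure signal. Mean ± SEM, n = 4–5; repeated-measures ANOVA.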

[8] = tested on: Oryctolagus cuniculus; test: Heart rate following 15 minute pretreatment with intracisternal compound administration and 10 ug/kg iv clonidine; assay type: functional; outline: as §1
[9] = tested on: Oryctolagus cuniculus; test: Mean arterial pressure following 15 minute pretreatment with intracisternal compound administration and 10 ug/kg iv clonidine; assay type: functional, Artery; outline: as §1
[10] = tested on: Oryctolagus cuniculus; test: Mean arterial pressure during 15 minute pretreatment with intracisternal compound administration; assay type: functional, Artery; outline: as §1
[11] = Displacement of [125I]p-iodoclonidine from imidazoline receptor I-1 in rat pheochromocytoma cells

C[C@@H](CC1=NCCN1)c1ccccc1
Log Ki [1]: -5.8
Log Ki [2]: -7

C(=C\c1ccccc1)/C1=NCCN1
Ratio [3]: 7410
Ratio [4]: 10
Ratio [5]: 741
Ratio [6]: 0.1

CC(CC1=NCCN1)c1ccccc1 (stereo not given)
Log Ki [1]: -5.93
Log Ki [2]: -6.91

CC(Oc1ccccc1)C1=NCCN1 (stereo not given)
Ratio [3]: 0.04
Ratio [4]: 0.11
Ratio [5]: 0.32
Ratio [6]: 8.71

CC(Cc1ccccc1)C1=NCCN1 (stereo not given)
Log Ki [1]: -5.45
Heart rate [7]: 363 beats min-1
Heart rate [8]: 355 beats min-1
MAP [9]: 91 mmHg
MAP [10]: 99 mmHg

c1ccc(CCC2=NCCN2)cc1 [PHENYZOLINE]
Log Ki [1]: -5.7
Ratio [3]: 794
Ratio [4]: 1480
Ratio [5]: 0.54
Ratio [6]: 0.0007
Log Ki [2]: -8.6

c1ccc(C2CC2C2=NCCN2)cc1 (stereo not given)
Log Ki [11]: -7.76

c1ccc([C@H]2C[C@@H]2C2=NCCN2)cc1
Log Ki [11]: -7.93

C[C@H](Cc1ccccc1)C1=NCCN1
Log Ki [1]: -5.4

C[C@@H](Cc1ccccc1)C1=NCCN1
Log Ki [1]: -5.3

c1ccc([C@@H]2C[C@H]2C2=NCCN2)cc1
Log Ki [11]: -6.46

C[C@H](CC1=NCCN1)c1ccccc1
Log Ki [1]: -5.9
Log Ki [2]: -5.6
